Results reported in ChEMBL document CHEMBL3259559, “Design, synthesis and preliminary evaluation of α-sulfonyl γ-(glycinyl-amino)proline peptidomimetics as matrix metalloproteinase inhibitors” (Bioorg Med Chem, 2014).

Tests used:
[1] = target: T1, 72 kDa type IV collagenase (Homo sapiens, UniProt P08253); assay: Inhibition of MMP2 (unknown origin) using succinylated gelatin as substrate preincubated for 10 mins before substrate addition measured after 30 mins by spectrophotometry
Procedure, shortened: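 Purified MMP-2 (gelatinase A) and inhibitor in 50 mmol/L sodium borate pH 8.5, preincubated 10 min at 37 °C. Succinylated gelatin then added for 30 min at 37 °C, followed by 0.03% TNBS for 20 min; OD read at 450 nm. IC₅₀ as mean with SD of three experiments.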

Aminopeptidase N = target: T2, Aminopeptidase N (Sus scrofa, UniProt P15145); assay: Inhibition of pig kidney microsomal APN using L-Leu-p-nitroanilide as substrate preincubated for 5 mins before substrate addition measured after 30 mins by spectrophotometry
T2 sequence (P15145 whole entry): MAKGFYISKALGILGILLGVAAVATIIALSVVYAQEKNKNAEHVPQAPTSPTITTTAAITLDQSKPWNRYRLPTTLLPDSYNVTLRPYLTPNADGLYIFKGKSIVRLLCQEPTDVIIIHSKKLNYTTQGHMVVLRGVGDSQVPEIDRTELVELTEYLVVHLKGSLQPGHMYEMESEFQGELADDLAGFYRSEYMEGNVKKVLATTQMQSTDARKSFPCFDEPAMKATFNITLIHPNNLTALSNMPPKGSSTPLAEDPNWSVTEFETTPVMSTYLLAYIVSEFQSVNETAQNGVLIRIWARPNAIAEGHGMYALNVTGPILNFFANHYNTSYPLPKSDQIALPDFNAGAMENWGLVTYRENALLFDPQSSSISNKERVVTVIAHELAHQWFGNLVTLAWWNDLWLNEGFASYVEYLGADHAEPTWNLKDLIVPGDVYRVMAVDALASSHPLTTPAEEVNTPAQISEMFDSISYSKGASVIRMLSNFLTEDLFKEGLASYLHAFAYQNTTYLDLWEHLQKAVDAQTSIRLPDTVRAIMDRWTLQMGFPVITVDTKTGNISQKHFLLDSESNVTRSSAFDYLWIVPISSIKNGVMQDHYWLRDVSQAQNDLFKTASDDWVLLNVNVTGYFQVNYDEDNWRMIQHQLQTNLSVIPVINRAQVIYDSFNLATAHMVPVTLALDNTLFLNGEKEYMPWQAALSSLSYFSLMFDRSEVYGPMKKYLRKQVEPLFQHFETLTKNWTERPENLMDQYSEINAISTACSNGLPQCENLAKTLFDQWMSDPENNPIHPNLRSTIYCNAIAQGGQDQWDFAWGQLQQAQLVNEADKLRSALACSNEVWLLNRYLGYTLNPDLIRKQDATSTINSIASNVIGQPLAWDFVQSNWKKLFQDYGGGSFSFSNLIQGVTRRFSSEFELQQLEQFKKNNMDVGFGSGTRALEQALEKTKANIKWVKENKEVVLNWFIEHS

Histone deacetylase = assay: Inhibition of HDAC in human HeLa nuclear extract using Boc-Lys (acetyl)-AMC as fluorogenic substrate after 30 mins by spectrophotometry; assay type: protein assay
[2] = target: T1, 72 kDa type IV collagenase; assay: Inhibition of MMP2 in human SKOV3 cell suspension using succinylated gelatin as substrate preincubated for 10 mins before substrate addition measured after 30 mins by spectrophotometry; set-up: species or system SK-OV-3
Procedure, shortened: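 Enzyme source was SKOV-3 cells suspended in PBS, 1 × 10⁵/well, incubated with inhibitor in 50 mmol/L sodium borate pH 8.5 for 10 min at 37 °C. Succinylated gelatin added for 30 min at 37 °C, then 0.03% TNBS for 20 min; absorbance at 450 nm. IC₅₀ as mean with SD of three experiments.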

HL-60 = assay: Antiproliferative activity against human HL60 cells after 48 hrs by MTT assay; assay type: functional, cell-based; details: HL-60, 48 h
Procedure, shortened: (§1)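 Cells kept in RPMI1640 with 10% FBS at 37 °C, 5% CO₂; seeded 10,000/well, grown 4 h, then exposed to graded compound concentrations for 48 h. 0.5% MTT added for 4 h, formazan dissolved in DMSO 15 min. IC₅₀ as mean with SD of triplicate experiments.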

A549 = assay: Antiproliferative activity against human A549 cells after 48 hrs by MTT assay; assay type: functional, cell-based; details: A549, 48 h; procedure, shortened: as §1
SK-OV-3 = assay: Antiproliferative activity against human SKOV3 cells after 48 hrs by MTT assay; assay type: functional, cell-based; details: SK-OV-3, 48 h; procedure, shortened: as §1

T1 sequence (P08253 whole entry): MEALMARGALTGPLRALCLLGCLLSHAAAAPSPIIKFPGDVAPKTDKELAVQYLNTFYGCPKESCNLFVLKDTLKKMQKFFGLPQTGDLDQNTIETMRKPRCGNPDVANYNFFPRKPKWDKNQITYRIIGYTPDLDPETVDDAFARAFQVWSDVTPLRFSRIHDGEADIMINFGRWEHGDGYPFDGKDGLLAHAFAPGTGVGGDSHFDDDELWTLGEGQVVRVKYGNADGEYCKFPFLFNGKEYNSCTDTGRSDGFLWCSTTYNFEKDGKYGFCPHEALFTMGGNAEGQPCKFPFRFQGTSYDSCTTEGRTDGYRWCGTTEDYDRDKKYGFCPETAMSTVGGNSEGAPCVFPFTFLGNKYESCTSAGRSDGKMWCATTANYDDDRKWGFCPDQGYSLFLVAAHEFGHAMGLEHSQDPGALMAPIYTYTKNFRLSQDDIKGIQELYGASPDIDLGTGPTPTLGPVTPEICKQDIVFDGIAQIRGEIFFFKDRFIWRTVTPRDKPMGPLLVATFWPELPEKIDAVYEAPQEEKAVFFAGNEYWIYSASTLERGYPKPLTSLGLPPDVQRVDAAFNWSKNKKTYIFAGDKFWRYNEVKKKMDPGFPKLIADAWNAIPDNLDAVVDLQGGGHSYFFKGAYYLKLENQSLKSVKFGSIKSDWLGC

| Structure (SMILES) | IC50 [1] [µM] | IC50 (Aminopeptidase N) [µM] | IC50 (Histone deacetylase) [µM] | IC50 [2] [µM] | IC50 (HL-60) [µM] | IC50 (A549) [µM] | IC50 (SK-OV-3) [µM] |
| --- | --- | --- | --- | --- | --- | --- | --- |
| C[C@H](N)C(=O)NCC(=O)N[C@H]1C[C@@H](C(=O)NO)N(S(=O)(=O)c2ccccc2)C1.Cl | 7.43 | > 100 | > 100 | – | – | – | – |
| CC(C)C[C@H](N)C(=O)NCC(=O)N[C@H]1C[C@@H](C(=O)NO)N(S(=O)(=O)c2ccccc2)C1.Cl | 1.52 | 82.3 | > 100 | – | – | – | – |
| CC[C@H](C)[C@H](N)C(=O)NCC(=O)N[C@H]1C[C@@H](C(=O)NO)N(S(=O)(=O)c2ccccc2)C1.Cl | 5.21 | > 100 | > 100 | – | – | – | – |
| Cl.N[C@@H](Cc1ccccc1)C(=O)NCC(=O)N[C@H]1C[C@@H](C(=O)NO)N(S(=O)(=O)c2ccccc2)C1 | 2.07 | 94.5 | > 100 | – | – | – | – |
| CSCC[C@H](N)C(=O)NCC(=O)N[C@H]1C[C@@H](C(=O)NO)N(S(=O)(=O)c2ccccc2)C1.Cl | 2.32 | > 100 | > 100 | – | – | – | – |
| Cc1ccc(S(=O)(=O)N2C[C@@H](NC(=O)CNC(=O)[C@@H](N)Cc3ccccc3)C[C@H]2C(=O)NO)cc1.Cl | 0.98 | 88 | > 100 | – | – | – | – |
| CSCC[C@H](N)C(=O)NCC(=O)N[C@H]1C[C@@H](C(=O)NO)N(S(=O)(=O)c2ccc(C)cc2)C1.Cl | 1.03 | > 100 | > 100 | – | – | – | – |
| COc1ccc(S(=O)(=O)N2C[C@@H](NC(=O)CNC(=O)[C@@H](N)Cc3ccccc3)C[C@H]2C(=O)NO)cc1.Cl | 0.72 | 93.8 | > 100 | 31.5 | – | – | – |
| C[C@H](N)C(=O)NCC(=O)N[C@H]1C[C@@H](C(=O)NO)N(S(=O)(=O)c2ccc(Cl)cc2)C1.Cl | 3.36 | > 100 | > 100 | – | – | – | – |
| CC(C)C[C@H](N)C(=O)NCC(=O)N[C@H]1C[C@@H](C(=O)NO)N(S(=O)(=O)c2ccc(Cl)cc2)C1.Cl | 0.27 | 72.3 | > 100 | 18.4 | > 1000 | > 1000 | 196 |
| Cl.N[C@@H](Cc1ccccc1)C(=O)NCC(=O)N[C@H]1C[C@@H](C(=O)NO)N(S(=O)(=O)c2ccc(Cl)cc2)C1 | 0.43 | 89.9 | > 100 | 24.7 | > 1000 | > 1000 | 285 |
| CSCC[C@H](N)C(=O)NCC(=O)N[C@H]1C[C@@H](C(=O)NO)N(S(=O)(=O)c2ccc(Cl)cc2)C1.Cl | 0.46 | 95.3 | > 100 | 26.2 | > 1000 | > 1000 | 322 |
| COc1ccc(/C=C/C(=O)N2C[C@@H](NC(=O)c3cccnc3)C[C@H]2C(=O)NO)cc1OC | 0.95 | > 100 | > 100 | 43.7 | > 1000 | > 1000 | 697 |
| CC(C)C[C@H](NC(=O)[C@@H](O)[C@H](N)Cc1ccccc1)C(=O)O [UBENIMEX] | > 100 | – | – | – | – | – | – |

The remaining lines, values ahead:

| IC50 [1] [µM] | IC50 (Aminopeptidase N) [µM] | IC50 (Histone deacetylase) [µM] | IC50 [2] [µM] | IC50 (HL-60) [µM] | IC50 (A549) [µM] | IC50 (SK-OV-3) [µM] | Structure (SMILES) |
| --- | --- | --- | --- | --- | --- | --- | --- |
| 5.76 | > 100 | > 100 | – | – | – | – | CC(C)[C@H](N)C(=O)NCC(=O)N[C@H]1C[C@@H](C(=O)NO)N(S(=O)(=O)c2ccccc2)C1.Cl |
| 4.36 | > 100 | > 100 | – | – | – | – | Cc1ccc(S(=O)(=O)N2C[C@@H](NC(=O)CNC(=O)[C@H](C)N)C[C@H]2C(=O)NO)cc1.Cl |
| 2.95 | 96.2 | > 100 | – | – | – | – | Cc1ccc(S(=O)(=O)N2C[C@@H](NC(=O)CNC(=O)[C@@H](N)C(C)C)C[C@H]2C(=O)NO)cc1.Cl |
| 0.87 | 75.8 | > 100 | 38.3 | – | – | – | Cc1ccc(S(=O)(=O)N2C[C@@H](NC(=O)CNC(=O)[C@@H](N)CC(C)C)C[C@H]2C(=O)NO)cc1.Cl |
| 2.05 | 92.6 | > 100 | – | – | – | – | CC[C@H](C)[C@H](N)C(=O)NCC(=O)N[C@H]1C[C@@H](C(=O)NO)N(S(=O)(=O)c2ccc(C)cc2)C1.Cl |
| 4.19 | > 100 | > 100 | – | – | – | – | COc1ccc(S(=O)(=O)N2C[C@@H](NC(=O)CNC(=O)[C@H](C)N)C[C@H]2C(=O)NO)cc1.Cl |
| 2.71 | 90.8 | > 100 | – | – | – | – | COc1ccc(S(=O)(=O)N2C[C@@H](NC(=O)CNC(=O)[C@@H](N)C(C)C)C[C@H]2C(=O)NO)cc1.Cl |
| 0.52 | 83.6 | > 100 | 29.7 | – | – | – | COc1ccc(S(=O)(=O)N2C[C@@H](NC(=O)CNC(=O)[C@@H](N)CC(C)C)C[C@H]2C(=O)NO)cc1.Cl |
| 1.94 | 89.9 | > 100 | – | – | – | – | CC[C@H](C)[C@H](N)C(=O)NCC(=O)N[C@H]1C[C@@H](C(=O)NO)N(S(=O)(=O)c2ccc(OC)cc2)C1.Cl |
| 0.76 | > 100 | > 100 | 35.9 | – | – | – | COc1ccc(S(=O)(=O)N2C[C@@H](NC(=O)CNC(=O)[C@@H](N)CCSC)C[C@H]2C(=O)NO)cc1.Cl |
| 1.81 | 79.6 | > 100 | – | – | – | – | CC(C)[C@H](N)C(=O)NCC(=O)N[C@H]1C[C@@H](C(=O)NO)N(S(=O)(=O)c2ccc(Cl)cc2)C1.Cl |
| 1.28 | 86.4 | > 100 | – | – | – | – | CC[C@H](C)[C@H](N)C(=O)NCC(=O)N[C@H]1C[C@@H](C(=O)NO)N(S(=O)(=O)c2ccc(Cl)cc2)C1.Cl |
